Test results published in ChEMBL document CHEMBL2086235, “A novel thiazolidine compound induces caspase-9 dependent apoptosis in cancer cells” (Bioorg Med Chem, 2012).
pIC50: −log10 of the molar value. Calls of active or inactive are those of the source. The calls are words filed in the database; no cut-off is given here.

Experiments:
Format in all cases: functional, cell-based
[1] = tested on: Huh-7; experiment: Growth inhibition of human HuH7 cells incubated for 48 hrs by Giemsa staining
In short: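 Cells grown overnight, compound added from DMSO solution, then incubated 48 h more. Attached cells stained with Giemsa and photographed; qualitative read-out.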

[2] = tested on: Huh-7; experiment: Induction of cell death in human HuH7 cells at 2.5 to 40 uM incubated for 72 hrs by SRB assay
In short: (§1)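 Cells seeded and grown 24 h at 37 °C, then treated 72 h in triplicate. Fixed with cold 10% TCA 1 h at 4 °C, stained with 0.4% SRB in 1% acetic acid 10 min, washed in 1% acetic acid. Dye solubilized in 10 mM Tris base; absorbance read at 515 nm. Normalized to DMSO control and Tz; three independent experiments.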

[3] = tested on: HCT-116; experiment: Induction of cell death in human HCT116 cells at 2.5 to 40 uM incubated for 72 hrs by SRB assay; in short: as §1
[4] = tested on: MCF7; experiment: Induction of cell death in human MCF7 cells at 2.5 to 40 uM incubated for 72 hrs by SRB assay; in short: as §1
[5] = tested on: HepG2; experiment: Cytotoxicity against human HepG2 cells incubated for 72 hrs by SRB assay; conditions: HepG2, 72 h
In short: (§2)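 Cells grown in DMEM with 10% FCS, 2 mM L-glutamine, NEAA and antibiotics at 37 °C, 5% CO2, then seeded at 1000–5000 cells/well and grown 24 h. Compounds were added from DMSO for 72 h, following NCI guidelines. Cells were fixed in cold 10% TCA for 1 h at 4 °C and stained with 0.4% SRB in 1% acetic acid for 10 min. Bound dye was dissolved in 10 mM Tris and absorbance read at 515 nm.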

[6] = tested on: Huh-7; experiment: Cytotoxicity against human HuH7 cells incubated for 72 hrs by SRB assay; conditions: Huh-7, 72 h; in short: as §2
[7] = Cytotoxicity against human MV cells incubated for 72 hrs by SRB assay; in short: as §2
[8] = Cytotoxicity against human FOCUS cells incubated for 72 hrs by SRB assay; in short: as §2
[9] = tested on: HCT-116; experiment: Cytotoxicity against human HCT116 cells incubated for 72 hrs by SRB assay; conditions: HCT-116, 72 h; in short: as §2
[10] = tested on: T47D; experiment: Cytotoxicity against human T47D cells incubated for 72 hrs by SRB assay; in short: as §2
[11] = tested on: MCF7; experiment: Cytotoxicity against human MCF7 cells incubated for 72 hrs by SRB assay; conditions: MCF7, 72 h; in short: as §2
[12] = tested on: BT-20; experiment: Cytotoxicity against human BT20 cells incubated for 72 hrs by SRB assay; conditions: BT-20, 72 h; in short: as §2
[13] = tested on: CAMA-1; experiment: Cytotoxicity against human CAMA1 cells incubated for 72 hrs by SRB assay; conditions: CAMA-1, 72 h; in short: as §2
[14] = tested on: MFE-296; experiment: Cytotoxicity against human MFE296 cells incubated for 72 hrs by SRB assay; conditions: MFE-296, 72 h; in short: as §2

Row | SMILES | growth inhibition (GI) [1] | also measured
1 | CCOC(=O)[C@@H]1CSC(c2ccccc2)N1C(=O)c1cn(CCc2ccc(F)cc2)nn1 (some centres not stated) | inactive | 
2 | CCCCCCCCCCCCNC(=O)[C@@H]1CSC(c2ccccc2)N1C(=O)Cn1cc(C)c(=O)[nH]c1=O (some centres not stated) | inactive | 
3 | Cc1cn(CC(=O)N2C(c3ccccc3)SC[C@H]2C(=O)NCCc2ccccc2)c(=O)[nH]c1=O (some centres not stated) | inactive | 
4 | CCOC(=O)[C@@H]1CSC(c2ccccc2)N1C(=O)c1cn(CCCCCCO)nn1 (some centres not stated) | inactive | 
5 | CCOC(=O)[C@@H]1CSC(c2ccccc2)N1C(=O)c1cn(CC2OCOC2(C)C)nn1 (some centres not stated) | inactive | 
6 | COC(=O)CN(C[C@@H]1CSC(c2ccccc2)N1C(=O)c1ccccc1)C(=O)C(C)(C)C (some centres not stated) | inactive | 
7 | Cc1cn(CC(=O)N2C(c3ccccc3)SC[C@H]2C(=O)NC(C)(C)C)c(=O)[nH]c1=O (some centres not stated) | inactive | Activity [2]: inactive; Activity [3]: inactive; Activity [4]: inactive
8 | CC[C@@]1(O)C(=O)OCc2c1cc1n(c2=O)Cc2cc3ccccc3nc2-1 [CAMPTOTHECIN] |  | pIC50 [5]: 8.00; pIC50 [6]: 6.82; pIC50 [7]: > 6.00; pIC50 [8]: > 6.00; pIC50 [9]: > 6.00; pIC50 [10]: > 6.00; pIC50 [11]: > 6.00; pIC50 [12]: 7.15; pIC50 [13]: 7.15; pIC50 [14]: > 6.00
9 | CCOC(=O)[C@@H]1CSC(c2ccccc2)N1C(=O)c1cn(CCc2ccccc2)nn1 (some centres not stated) | inactive | 
10 | CCOC(=O)[C@@H]1CSC(c2ccccc2)N1C(=O)c1cn(CC(O)CO)nn1 (some centres not stated) | inactive | 
11 | Cc1cn(CC(=O)N2C(c3ccccc3)SC[C@H]2C(=O)NCc2ccccc2)c(=O)[nH]c1=O (some centres not stated) | inactive | 
12 | CCCCCCC(=O)N(CCc1ccsc1)C[C@@H]1CSC(c2ccccc2)N1C(=O)c1ccccc1 (some centres not stated) | inactive | 
13 | COC(=O)CN(C[C@@H]1CSC(c2ccccc2)N1C(=O)c1ccccc1)C(=O)c1c(F)c(F)c(F)c(F)c1F (some centres not stated) | inactive | 
14 | CCCCCCC(=O)N(CC(=O)OC)C[C@@H]1CSC(c2ccccc2)N1C(=O)c1ccccc1 (some centres not stated) | inactive | 
15 | CC(C)(C)C(=O)N(CC(=O)O)C[C@@H]1CSC(c2ccccc2)N1C(=O)c1ccccc1 (some centres not stated) | inactive | 
